This note sets out measurements from PubChem BioAssay AID821 (SRMLSC, 2007).

SMILES strings stand for the structures. Calls of active or inactive are those of the source.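 Rule for the calls: active = compounds whose fitted half-maximal concentration for reducing fibroblast viability is 100 µM or lower; inactive = the rest.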

The test system of assay [1] is LL 47 lung fibroblast viability, ATP luminescence. As to the kind of experiment: inhibition of LL 47 lung fibroblast growth, concentration-response curve, selectivity screen for endothelial cell growth inhibitor project, cellular system, ATP luminescence readout (AID 821).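 For viability: 100% = median of untreated cell-only wells and 0% = no luminescence.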 Put shortly: (§1)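 assay system = LL 47 human lung fibroblasts | quantity = 1,150 cells per well | compound = dose series 0.039–20 µM final, 0.2% DMSO | incubation = overnight cell settling, then 72 h compound exposure at 37 °C | signal = CellTiter-Glo luminescence readout of viable cells | read-out basis = % viability versus median cell-only wells, four-parameter EC50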

Test in assay [2]: as above
As to conditions: LL 47 lung fibroblast viability, ATP luminescence; at 20 µM (top of the series). A digest of the protocol: as §1

Regarding `CN(CCO)c1cc(Sc2nc3ccccc3s2)c2nonc2c1[N+](=O)[O-]`, the EC50 (as a rule, the concentration at which the effect is half-maximal) in assay [1] was 18.6 µM.
Still for that read-out and setting: for `Oc1cccc2ccc(/C=C/c3cccs3)nc12` the value was 9.71 µM; for `Cc1cc(NC(c2cccnc2)c2ccc3cccnc3c2O)no1` (stereo not given), 2.93 µM; for `O=C(Nc1cccnc1)c1ccc(Br)s1`, 13.1 µM.
Take `CCOc1cccc(-n2nnnc2-c2ccc(OC)cc2)c1`: the 50% effective concentration (EC50) in assay [1] is 19.9 µM.
Regarding `Oc1ccccc1-c1nnc(SCCN2CCOCC2)n1Cc1ccccc1`, the concentration giving a half-maximal response (EC50) in assay [1] was 1.48 µM.
Turning to `O=C(Oc1cccc2cccnc12)c1cccs1`, the 50% effective concentration (EC50) in assay [1] is 4.21 µM.
`CCOC(=O)c1sc2nc(C(C)C)c3c(c2c1N)CC(C)(C)OC3`: the EC50 in assay [1] is 12.4 µM.
For `CCOC(=O)C1=C(N)n2c(s/c(=C/c3ccco3)c2=O)=C(C(=O)OC)C1c1ccco1` (stereo not given), in assay [1], the EC50 is 9.27 µM.
Same read-out and setting: the result for `CCCCn1c(=O)c(C(=O)Nc2cnccn2)c(O)c2ccccc21` reads 16.1 µM; that for `O=C1CC(Sc2nnc(-c3ccccc3O)o2)C(=O)N1c1ccccc1` (stereo not given), 20.8 µM.
The same measure, in the same setting: the result for `CCOC(=O)C(C(C)=O)c1c(Br)c(O)c(O)c2c(C(=O)c3ccc(C)cc3)coc12` (stereo not given) reads 8.67 µM; that for `COc1cccc(C(=O)Oc2c(CN3CCOCC3)cc(Cl)c3cccnc23)c1`, 5.95 µM; that for `CCOC(=O)c1c(NC(=O)CCl)sc(C(=O)N(CC)CC)c1C`, 6.25 µM.
Turning to `O=c1[nH]c(Nc2nc3ccccc3o2)nc2c1CCCC2`, in assay [1], the EC50 was 4.52 µM.
For `CC1CC(C)CN(S(=O)(=O)c2ccc(C(=O)Nc3nnc(-c4cccs4)o3)cc2)C1` (stereo not given), in assay [1], the EC50 was 8.61 µM.
As for `O=c1[nH]c2ccccc2n1C1CCN(CCCC(c2ccc(F)cc2)c2ccc(F)cc2)CC1`, the EC50 in assay [1] was 13.6 µM.
Turning to `CCCCOc1ccc(C(=O)C(CN2CCOCC2)c2ccccc2)cc1` (stereo not given), the EC50 in assay [1] is 6.5 µM.
For the compound `COc1cc(NC(=O)Nc2cccc(Cl)c2)c(OC)cc1NC(=O)CN1CCCCC1`, the concentration for a half-maximal effect (EC50) in assay [1] is 20.3 µM.
For the compound `Cc1ccccc1NS(=O)(=O)c1ccc(N2CCCC2=O)cc1`, the half-maximal effective concentration (EC50) in assay [1] is 16.3 µM.
Regarding `CC(C)COC(=O)c1ccc2c(c1O)C(=O)c1ccccc1C2=O`, the EC50 in assay [1] is 17.9 µM.
For `CN1C[C@H](CNC(=O)OCc2ccccc2)C[C@@H]2c3cccc4c3c(cn4C)C[C@H]21`, the EC50 in assay [1] was 15 µM.
Still for that read-out and setting: for `O=C(NNC(=O)c1ccc([N+](=O)[O-])o1)c1ccccc1` the value was 11.7 µM; for `CCSc1nnc(NC(=O)c2ccccn2)s1`, 16.5 µM.
For `COc1cc(N=c2ssnc2Cl)cc(OC)c1OC`, the concentration giving a half-maximal response (EC50) in assay [1] was 15.2 µM.
Same read-out and setting: the result for `O=S(=O)(CCN(CCS(=O)(=O)C(F)(F)F)CC1CCCO1)C(F)(F)F` (stereo not given) reads 5.88 µM.
Turning to `COCc1cc(CN2CCCC2)c(O)c2ncccc12`, in assay [1], the concentration for a half-maximal effect (EC50) was 11.7 µM.
Consider `O=C(CN1CCCC1)Nc1ccc(-c2nc3cc(NC(=O)CN4CCCC4)ccc3o2)cc1`, for which the concentration for a half-maximal effect (EC50) in assay [1] was 7.33 µM.
With `Cc1cccc(CS(=O)(=O)c2nnc([C@H](Cc3ccccc3)NC(=O)OC(C)(C)C)o2)c1`, the EC50 in assay [1] was 16.7 µM.
In the case of `COc1ccc(CC(=O)Nc2ccc(-c3nnc(-c4ccc(C)cc4)o3)cc2)cc1`, the EC50 in assay [1] was 12.8 µM.
Same read-out and setting: the result for `Cc1ccc2[nH]c3c(c2c1)CCCC3=O` reads > 10 µM (inactive); that for `CC1=CC(C)(C)Nc2ccc(OC(=O)CN3C(=O)C4CCCCC4C3=O)cc21` (stereo not given), 12.4 µM; that for `Cc1sc2ncnc(NCC(C)(C)N3CCOCC3)c2c1C`, > 10 µM (inactive).
Turning to `N=c1n(CCN2CCCCC2)c2ccccc2n1CC(O)c1cccc(Br)c1` (stereo not given), in assay [1], the 50% effective concentration (EC50) is 13.3 µM.
Consider `CCC(=O)OCCNc1cc(Sc2nc3ccccc3s2)c2nonc2c1[N+](=O)[O-]`, for which the 50% effective concentration (EC50) in assay [1] is 6.76 µM.
Still for that read-out and setting: for `COc1ccc(NC(=O)/C(Cl)=C(/Cl)S(=O)(=O)Cc2ccccc2)cn1` the value was 6.19 µM.
`CC1CC(C)CN(S(=O)(=O)c2ccc(C(=O)NCCCn3ccnc3)cc2)C1` (stereo not given): the 50% effective concentration (EC50) in assay [1] is 1.77 µM.
The same measure, in the same setting: for `Cc1cc(C)c2c(=O)n(CC(=O)NCCCN3CCN(c4ccccc4F)CC3)sc2n1` the value was 10.2 µM; for `Cc1ccc(/C=N/Nc2ncc(Cl)cc2Cl)s1`, 15.2 µM.
`Cc1ccc(-n2c(SCC(=O)Nc3ccc4c(c3)OCO4)nnc2-c2cccs2)cc1`: the 50% effective concentration (EC50) in assay [1] was 17.5 µM.
On to `Cc1cc(NC(=O)CSc2nc3c(sc4ccccc43)c(=O)n2CCCN2CCOCC2)n[nH]1`, for which the EC50 in assay [1] is > 10 µM (inactive).
Consider `CC(C)CNC(=O)c1coc(=O)c(Br)c1`, for which the EC50 in assay [1] is 20.5 µM.
As to `Cc1cc(C(=O)Nc2nc3ccc(S(C)(=O)=O)cc3s2)c(C)o1`, the viability – broadly, a read-out of living cells in per cent, often relative to untreated cells – in assay [2] is 92.9% (inactive).
In the case of `O=C(Nc1cccc(-c2nc3ncccc3o2)c1)c1cc2ccccc2o1`, the viability in assay [2] is 116% (inactive).
The same measure, in the same setting: the result for `COc1ccccc1OCC(=O)Nc1cccc(-c2nc3ccccc3o2)c1` reads 99% (inactive); that for `COC(=O)c1c(C)n(-c2ccc(OC)cc2)c2ccc(O)cc12`, 87.7% (inactive); that for `CCOC(=O)c1c(N)sc2c(OC)c(Br)ccc12`, 109% (inactive).
In the case of `COc1cc(-c2nnc(COc3ccc4cc(Br)ccc4c3)o2)cc(OC)c1OC`, the viability in assay [2] was 127% (inactive).
Still for that read-out and setting: for `CCOc1ccc(NC(=O)c2cc3n(n2)C(C(F)(F)F)CC(c2ccco2)N3)cc1` (stereo not given) the value was 106% (inactive); for `O=C(Nc1ccc(Cl)c(Cl)c1)C1=Cc2ccccc2OC1`, 99.6% (inactive); for `CCOc1ccc(OCc2ccc(C(=O)NCC3CCCO3)o2)cc1` (stereo not given), 109% (inactive).
On the same count and under the same terms, for `Cc1ccc(C(C)C)c(OCC(=O)Nc2ccc3c(c2)nc(CN2CCCC2)n3C)c1` the value was 91.9% (inactive).
With `NC(=O)Cc1c[nH]c2cccc(O)c12`, the viability in assay [2] is 111% (inactive).
`O=Cc1ccc(Sc2nnc(-c3ccccc3)o2)c([N+](=O)[O-])c1`: the viability in assay [2] was 89.9% (inactive).
Still for that read-out and setting: for `N/C(Cc1ccc(Cl)cc1)=N\OC(=O)c1ccc2ccccc2c1` the value was 91.6% (inactive); for `COC(=O)C1=C(C)N=c2s/c(=C3\C(=O)Nc4ccccc43)c(=O)n2C1c1ccccc1` (stereo not given), 80.9% (inactive); for `CCCCCCn1c(N2CCN(c3ccccc3)CC2)nc2c1c(=O)n(C)c(=O)n2C`, 101% (inactive).
For `CCOc1c(Br)ccc2c1sc1nc[nH]c(=O)c12`, the viability in assay [2] was 102% (inactive).
Take `O=C(Nc1cccnc1)c1ccc(Oc2ccccc2)cc1`: in assay [2], the viability was 85.3% (inactive).
Turning to `COc1ccc(C(c2sc3ncnn3c2O)N2CC(C)OC(C)C2)cc1OC` (stereo not given), the viability in assay [2] is 98.1% (inactive).
As for `CC(C)(C)n1cnc2cc(NS(=O)(=O)c3ccccc3)ccc21`, the viability in assay [2] is 104% (inactive).
For `Cc1ccc(-c2nc3cccnc3o2)cc1NC(=O)COc1ccc(C(C)(C)C)cc1`, in assay [2], the viability was 99.4% (inactive).
Same read-out and setting: the result for `C=C(C)COc1ccc(-c2n[nH]c(C)c2-c2ccccc2OC)c(O)c1` reads 90.3% (inactive); that for `O=C1CCCc2c1[nH]c1ccc(Br)cc21`, 107% (inactive); that for `OC(COc1ccc(Cl)c2ccccc12)CN1CCN(c2ccccn2)CC1` (stereo not given), 109% (inactive).
For the compound `Cc1cc(NC(=O)COC(=O)C(Nc2ccc(C(F)(F)F)cc2Cl)C(C)C)no1` (stereo not given), the viability in assay [2] is 90.8% (inactive).
On the same count and under the same terms, for `O=C(CN1CCN(S(=O)(=O)c2ccc(F)cc2)CC1)Nc1ccc2c(c1)OCO2` the value was 104% (inactive); for `Cc1nn(-c2ccc(Cl)cc2)c2sc(C(=O)N3CCN(c4ccccn4)CC3)cc12`, 91.4% (inactive).
Take `COc1ccc(CN2CCn3ncc(C(=O)Nc4cc(C)cc(C)c4)c3C2=O)cc1`: the viability in assay [2] is 105% (inactive).
On to `CC1=C(C)CS(=O)N(S(=O)(=O)c2ccc(Cl)cc2)C1` (stereo not given), for which, in assay [2], the viability was 106% (inactive).
As for `Cc1cccc(C)c1OCC(=O)N=Nc1c(O)[nH]c2ccc(Br)cc12`, in assay [2], the viability was 104% (inactive).
`N#C/C(=C/c1ccc(N2CCCCCC2)o1)c1ccc(Cl)cc1`: in assay [2], the viability is 100% (inactive).
With `CNC(=O)Cn1c(=O)n(C)c2ccccc21`, the viability in assay [2] was 107% (inactive).
For the compound `CCCc1nc(SCC(=O)N2CCC(Cc3ccccc3)CC2)c2c(=O)n(C)c(=O)n(C)c2n1`, the viability in assay [2] was 106% (inactive).
On to `Cc1ccccc1-n1ncc2c([N+](=O)[O-])cc([N+](=O)[O-])cc21`, for which the viability in assay [2] was 90.7% (inactive).
`Cc1nc2ccccc2c2oc(C(=O)NCc3ccc4c(c3)OCO4)cc12`: in assay [2], the viability is 102% (inactive).
Take `CCCCc1ccc(Nc2nc(CCC)cc(=O)[nH]2)cc1`: in assay [2], the viability is 91% (inactive).
Same read-out and setting: for `OCCNc1nc2ccccc2n1-c1ncnc2sc3c(c12)CCC3` the value was 91.9% (inactive); for `Cc1sc2nc(SCC(=O)NCc3ccco3)n(Cc3ccccc3)c(=O)c2c1C`, 98.4% (inactive); for `Brc1ccccc1OCCCn1cnc2ccccc21`, 111% (inactive).
On the same count and under the same terms, for `CC(C)(C)c1ccc(-c2nnc(SCC(=O)O)n2N)cc1` the value was 103% (inactive).
Turning to `COc1ccc(OC)c(-n2nnnc2SCC(=O)Nc2ccc3c(c2)OCCO3)c1`, the viability in assay [2] was 103% (inactive).
The same measure, in the same setting: the result for `Nc1c(C(=O)Nc2ccc3c(c2)OCCO3)nnn1CCc1ccccc1` reads 82.1% (inactive).
Regarding `O=C(Nc1ccccc1)c1cccc(-c2nnc(-c3ccccc3)o2)c1`, the viability in assay [2] is 102% (inactive).
Take `Cc1ccc(S(=O)(=O)c2c(C)nn(C(C)(C)C)c2OC(=O)c2cccs2)cc1`: in assay [2], the viability is 104% (inactive).
Still for that read-out and setting: the result for `CN1CCN(c2ccccc2NC(=O)c2ccc(-c3ccc(Cl)cc3Cl)o2)CC1` reads 88.2% (inactive); that for `O=C(Nc1ccc(OC(F)F)c(Cl)c1)Nc1ccc2c(c1)OCO2`, 109% (inactive).
`C=CCn1c(O)c(C2=c3ccccc3=NC2=O)s/c1=N/c1nccs1`: the viability in assay [2] was 88% (inactive).
Turning to `Cc1nc(Nc2ccc3c(c2)OCCO3)c2nnn(Cc3ccccc3Cl)c2n1`, the viability in assay [2] is 102% (inactive).
For the compound `COc1ccc(Cl)cc1C(=O)n1nc(C)cc1C`, in assay [2], the viability is 101% (inactive).
